Where two headings read alike, the source gives them in different places.
Columns and labels:
[1] = molecular target: PARP-1 (Homo sapiens, UniProt P09874); assay: PARP-1 radioligand binding assay with [125I]KX1 in OVCAR8 cells
Procedure, shortened: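 OVCAR8 ovarian cancer cells (BRCA1 methylated) seeded at 40,000 cells/well 24 h before the assay. Test compound diluted in RPMI (100 μM–0.064 nM), added with the [125I]KX1 radioligand, equilibrated 1 hr, then washed with PBS. Wells counted on a gamma counter. IC50 from non-linear sigmoidal dose-response fit, n=3; dose ranges were adjusted between repeats.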

[2] = molecular target: recombinant human P-gp (Homo sapiens, UniProt P08183); assay: Pgp-Glo assay; conditions: for Luminescence from unmetabolized ATP (P-gp ATPase stimulation or inhibition): 20 μM compound, 5 mM ATP, 1 hr at 37°C, normalized to Na3VO4
[3] = test system: P-gp; conditions: cited from earlier work

Sequence of PARP-1 (P09874 whole entry): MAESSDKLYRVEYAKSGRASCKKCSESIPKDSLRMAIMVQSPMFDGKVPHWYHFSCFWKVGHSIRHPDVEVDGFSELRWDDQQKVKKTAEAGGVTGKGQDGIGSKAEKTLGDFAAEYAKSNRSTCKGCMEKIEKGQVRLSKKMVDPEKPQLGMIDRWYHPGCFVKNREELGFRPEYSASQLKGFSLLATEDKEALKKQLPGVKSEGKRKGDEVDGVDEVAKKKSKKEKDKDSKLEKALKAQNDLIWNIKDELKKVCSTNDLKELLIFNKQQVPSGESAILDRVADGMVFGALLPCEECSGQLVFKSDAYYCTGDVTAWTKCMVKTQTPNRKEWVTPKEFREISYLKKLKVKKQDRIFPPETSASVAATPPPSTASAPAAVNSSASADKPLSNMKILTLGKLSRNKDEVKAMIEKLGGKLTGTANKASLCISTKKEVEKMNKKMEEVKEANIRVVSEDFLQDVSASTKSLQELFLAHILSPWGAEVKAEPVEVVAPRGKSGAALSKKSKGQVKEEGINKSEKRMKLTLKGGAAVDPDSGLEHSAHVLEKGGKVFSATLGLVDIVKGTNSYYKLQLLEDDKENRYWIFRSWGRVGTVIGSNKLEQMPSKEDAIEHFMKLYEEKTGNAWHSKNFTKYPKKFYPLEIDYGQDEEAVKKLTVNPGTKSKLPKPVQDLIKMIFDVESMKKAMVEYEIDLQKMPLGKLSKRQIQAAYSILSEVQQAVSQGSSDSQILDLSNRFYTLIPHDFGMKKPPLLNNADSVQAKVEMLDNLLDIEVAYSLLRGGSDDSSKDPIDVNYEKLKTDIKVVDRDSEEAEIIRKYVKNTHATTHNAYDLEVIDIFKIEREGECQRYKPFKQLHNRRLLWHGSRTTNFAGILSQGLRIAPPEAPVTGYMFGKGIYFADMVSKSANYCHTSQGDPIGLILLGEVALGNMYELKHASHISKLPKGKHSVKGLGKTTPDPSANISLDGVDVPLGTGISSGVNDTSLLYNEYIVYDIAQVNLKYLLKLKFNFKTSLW
Sequence of recombinant human P-gp (P08183 whole entry): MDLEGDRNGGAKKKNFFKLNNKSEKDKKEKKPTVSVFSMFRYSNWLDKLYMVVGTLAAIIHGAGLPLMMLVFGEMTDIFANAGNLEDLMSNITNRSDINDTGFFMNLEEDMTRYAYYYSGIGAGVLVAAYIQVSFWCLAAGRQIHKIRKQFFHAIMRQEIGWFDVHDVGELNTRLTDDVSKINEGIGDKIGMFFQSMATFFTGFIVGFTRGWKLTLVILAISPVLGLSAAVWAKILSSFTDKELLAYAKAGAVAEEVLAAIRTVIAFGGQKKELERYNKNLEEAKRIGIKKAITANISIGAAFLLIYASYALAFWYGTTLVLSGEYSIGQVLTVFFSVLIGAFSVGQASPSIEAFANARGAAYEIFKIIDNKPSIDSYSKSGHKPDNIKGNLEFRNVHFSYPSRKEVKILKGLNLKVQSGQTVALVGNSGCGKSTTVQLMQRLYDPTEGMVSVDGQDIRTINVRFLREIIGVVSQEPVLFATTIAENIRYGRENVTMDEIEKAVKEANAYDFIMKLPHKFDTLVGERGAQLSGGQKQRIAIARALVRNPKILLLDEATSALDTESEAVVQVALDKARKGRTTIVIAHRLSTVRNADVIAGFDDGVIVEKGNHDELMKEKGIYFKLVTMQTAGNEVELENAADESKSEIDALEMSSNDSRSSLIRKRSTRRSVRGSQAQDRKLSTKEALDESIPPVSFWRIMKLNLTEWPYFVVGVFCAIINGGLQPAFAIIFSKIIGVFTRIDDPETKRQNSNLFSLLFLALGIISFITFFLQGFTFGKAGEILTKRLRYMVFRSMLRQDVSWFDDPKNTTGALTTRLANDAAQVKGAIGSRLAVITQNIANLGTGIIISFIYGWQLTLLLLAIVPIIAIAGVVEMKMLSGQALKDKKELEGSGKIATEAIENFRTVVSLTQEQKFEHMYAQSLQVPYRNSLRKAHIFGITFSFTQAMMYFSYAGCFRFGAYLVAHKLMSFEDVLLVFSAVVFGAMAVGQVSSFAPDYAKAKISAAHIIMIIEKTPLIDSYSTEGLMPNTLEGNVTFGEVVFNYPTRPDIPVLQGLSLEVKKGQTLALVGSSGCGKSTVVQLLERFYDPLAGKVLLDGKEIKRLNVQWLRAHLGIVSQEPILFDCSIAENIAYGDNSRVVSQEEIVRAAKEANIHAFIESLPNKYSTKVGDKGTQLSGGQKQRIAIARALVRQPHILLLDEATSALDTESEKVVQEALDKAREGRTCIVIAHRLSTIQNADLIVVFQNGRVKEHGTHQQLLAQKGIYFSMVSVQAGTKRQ

SMILES | IC50 [1] [nM] | Luminescence from unmetabolized ATP (P-gp ATPase stimulation or inhibition) [2] | further results
[Na+].[Na+].[Na+].[O]=[V]([O-])([O-])[O-] [Na3VO4, reference compound] | – | increased luminescence | –
C[C@]1(c2nc3c(C(N)=O)cccc3[nH]2)CCCN1 [veliparib] | – | – | P-gp substrate status [3]: weak P-gp substrates
O=C(c1cc(Cc2n[nH]c(=O)c3ccccc23)ccc1F)N1CC2(C1)CN(c1ccc(F)cc1)C2 [Compound 14, 4-(4-fluoro-3-(6-(4-fluorophenyl)-2,6-diazaspiro[3.3]heptane-2-carbonyl)benzyl)phthalazin-1(2H)-one] | 0.3 | increased luminescence | –
O=C(c1cc(Cc2n[nH]c(=O)c3ccccc23)ccc1F)N1CCN(c2ccc(F)cc2)CC1 [Compound 11a, 4-(4-fluoro-3-(4-(4-fluorophenyl)piperazine-1-carbonyl)benzyl)phthalazin-1(2H)-one] | 0.6 ± 1.2 | – | –
COC1CCN(C(=O)c2cc(Cc3n[nH]c(=O)c4ccccc34)ccc2F)CC1 [Compound 2, AZD2461] | – | – | P-gp substrate status [3]: weak P-gp substrates; P-gp substrate status ([3]; listed as AZD2461): poor P-gp substrate
O=C(c1cc(Cc2n[nH]c(=O)c3ccccc23)ccc1F)N1CCN(C(=O)C2CC2)CC1 [olaparib] | – | – | P-gp substrate status [3]: known substrates for P-gp
O=C(c1cc(Cc2n[nH]c(=O)c3ccccc23)ccc1F)N1CC2(CC(OCCF)C2)C1 [Compound 9a, 4-(4-fluoro-3-(6-(2-fluoroethoxy)-2-azaspiro[3.3]heptane-2-carbonyl)benzyl)phthalazin-1(2H)-one] | 10.7 ± 1.1 | – | –
C[C@]12CCCN1CC1=NNC(=O)c3cc(F)cc4[nH]c2c1c34 [BGB-290] | – | – | P-gp substrate status [3]: weak P-gp substrates
O=C(c1cc(Cc2n[nH]c(=O)c3ccccc23)ccc1F)N1CC2(CC(c3ccc(F)cc3)C2)C1 [Compound 17, 4-(4-fluoro-3-(6-(4-fluorophenyl)-2-azaspiro[3.3]heptane-2-carbonyl)benzyl)phthalazin-1(2H)-one] | 2.8 | increased luminescence | –
O=C(c1cc(Cc2n[nH]c(=O)c3ccccc23)ccc1F)N1CCC(c2ccc(F)cc2)CC1 [Compound 11b, 4-(4-fluoro-3-(4-(4-fluorophenyl)piperidine-1-carbonyl)benzyl)phthalazin-1(2H)-one] | 1.3 | increased luminescence | –

Second part, led by results:

IC50 [1] [nM] | Luminescence from unmetabolized ATP (P-gp ATPase stimulation or inhibition) [2] | SMILES | further results
7.5 ± 1.1 | – | O=C(c1cc(Cc2n[nH]c(=O)c3ccccc23)ccc1F)N1CC(OCCF)C1 [Compound 9b, 4-(4-fluoro-3-(3-(2-fluoroethoxy)azetidine-1-carbonyl)benzyl)phthalazin-1(2H)-one] | –
6.8 | – | O=C(c1cc(Cc2n[nH]c(=O)c3ccccc23)ccc1F)N1CC[C@H](OCCF)C1 [Compound 9d, (S)-4-(4-fluoro-3-(3-(2-fluoroethoxy)pyrrolidine-1-carbonyl)benzyl)phthalazin-1(2H)-one] | –
3.9 ± 1.2 | increased luminescence | O=C(c1cc(Cc2n[nH]c(=O)c3ccccc23)ccc1F)N1CCC(OCCF)CC1 [Compound 9e, 4-(4-fluoro-3-(4-(2-fluoroethoxy)piperidine-1-carbonyl)benzyl)phthalazin-1(2H)-one] | P-gp substrate status ([2]; authors' conclusion from the P-gp assay): weak substrate for P-gp
5.6 ± 1.1 | – | O=C(c1cc(Cc2n[nH]c(=O)c3ccccc23)ccc1F)N1CCCC(OCCF)CC1 (stereo not drawn) [Compound 9f, 4-(4-fluoro-3-(4-(2-fluoroethoxy)azepane-1-carbonyl)benzyl)phthalazin-1(2H)-one] | –
10.1 ± 1.1 | – | O=C(c1cc(Cc2n[nH]c(=O)c3ccccc23)ccc1F)N1CC[C@@H](OCCF)C1 [Compound 9c, (R)-4-(4-fluoro-3-(3-(2-fluoroethoxy)pyrrolidine-1-carbonyl)benzyl)phthalazin-1(2H)-one] | –
